Bioassay records deposited in PubChem BioAssay by several laboratories.
SR-BI DiI-HDL act: SR-BI HDL lipid transfer activation | activation, % at 12.5 µM | AID 504775 | 0.096% of 320,000 active | CHO ldlA[mSR-BI] cells, DiI-HDL uptake fluorescence, 3 h; 100 = double the neutral-control signal;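 active = mean replicate activation of at least 60% and every replicate at or above 60%; inconclusive = mean or all-replicate condition met, but not both; inactive = mean below 60% and not all replicates reaching 60%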
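Material: SR-BI-overexpressing, LDLR-lacking CHO cells; schedule: compound exposure 3 h, 37 °C; reagent: DiI-labelled HDL at 10 µg/mL final; technique: bottom-read fluorescence, 550/595 nm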
SR-BI DiI inh: mouse SR-BI HDL lipid transfer inhibition; ldlA[mSR-BI] CHO cells, DiI-HDL uptake fluorescence, 3 h; Q61009; 0.96% of 320,000 active; inhibition, % at 12.5 µM;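 active = mean replicate inhibition of at least 70% and a set share of replicates each scoring 70 or more; inconclusive = meets just one of the two criteria; inactive = fails both criteria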
Target sequence (Q61009 whole entry, looked up): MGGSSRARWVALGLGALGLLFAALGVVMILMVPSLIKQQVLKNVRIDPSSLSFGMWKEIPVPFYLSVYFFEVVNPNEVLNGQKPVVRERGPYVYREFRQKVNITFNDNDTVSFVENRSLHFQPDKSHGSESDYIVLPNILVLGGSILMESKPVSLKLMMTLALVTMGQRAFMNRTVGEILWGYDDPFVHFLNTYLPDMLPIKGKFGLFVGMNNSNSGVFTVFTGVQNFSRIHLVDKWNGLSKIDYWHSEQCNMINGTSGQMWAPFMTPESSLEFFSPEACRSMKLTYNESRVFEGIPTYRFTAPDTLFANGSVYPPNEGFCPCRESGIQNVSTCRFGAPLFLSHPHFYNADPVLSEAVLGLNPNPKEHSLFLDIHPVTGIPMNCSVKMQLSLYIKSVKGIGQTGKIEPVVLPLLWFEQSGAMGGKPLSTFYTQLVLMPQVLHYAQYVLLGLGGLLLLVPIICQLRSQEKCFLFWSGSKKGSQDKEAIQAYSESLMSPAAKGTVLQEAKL
H9c2 TAG inh: reduces triacylglycerol accumulation in H9c2 cells; Nile Red lipid (TAG) fluorescence; cells loaded with 200 µM oleic acid; inhibition, % at 12.5 µM; 0.66% of 230,000 active; AID 651582;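 active = pattern-corrected inhibition of lipid staining of at least 50% with the nuclear-stain viability signal not falling by more than 50%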
Vif imaging: inhibitors of HIV Vif; HEK293T cells, Vif self-association by quenched fluorescence, imaging, 24 h; inhibition, % at 7.49 µM; 0.35% of 340,000 active; in the data active = inhibition above about 50%, passing the limit was not always enough; inconclusive = no clear call, values can overlap the other calls; inactive = below about 31%
SMARCA2 act: increases SMARCA2 function in MMTV reporter cells | MG213 cells, MMTV-luciferase reporter, dexamethasone, overnight | 1% of 370,000 active | AID 652017 | activation, % at 9.1 µM; in the data active = activation above about 7.8%
SMARCA2 conf: SMARCA2 activation, confirmation screen; 30% of 3,500 active; activation, % at 9.1 µM; shares compounds with SMARCA2 act; AID 652260; MG213 cells, MMTV-luciferase with dexamethasone, luminescence, overnight; MG213 cells expressing E1A, Rb sequestered; DMSO wells 0%, reference activator 100%;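 active = activation above its plate's cutoff, the mean activation of tested wells plus 3 SD, cut at about 7.9% in these data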
VP16 Luc act: counter-screen for SMARCA2 activators: GAL4-VP16 luciferase reporter activation; shares compounds with SMARCA2 act; activation, % at 9.1 µM; AID 686939; 41% of 3,500 active; HEK293 GAL4-VP16 pG5luc reporter, luciferase luminescence; scaled: DMSO wells 0%, SAHA wells 100%;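 active = activation above the solvent-only control well mean plus 3 SD, averaged across control plates, cut at about 5.2% in these data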
A number is an active result; . = inactive; ? = inconclusive; / = no result shown. Hits are enriched below; roughly 2.5% of the tested compounds scored in any of these assays.

SMILES	SR-BI DiI-HDL act	SR-BI DiI inh	H9c2 TAG inh	Vif imaging	SMARCA2 act	SMARCA2 conf	VP16 Luc act
Cc1cc(NC(=O)c2c(F)cccc2F)n(-c2nc3ccccc3[nH]2)n1	.	.	/	.	.	/	/
CS/C(=N\N(C)C(N)=O)c1ccccc1	.	.	/	.	8.4	.	.
N/C(=N\OC(=O)c1cccc2ccccc12)c1ccccn1	.	.	.	.	10.7	11.0	10.1
O=S(=O)(c1ccccc1)N(Cc1ccccn1)Cc1ccccn1	.	.	/	.	.	/	/
COc1ccc(NC(=O)c2ccc(Oc3ncccn3)cc2)cc1	.	.	.	.	9.4	.	.
COc1ccc(-c2csc(-c3ccccc3)n2)c(OC)c1	.	.	.	.	.	/	/
CCOC(=O)c1[nH]c2ccc(OC)cc2c1NC(=O)c1ccc2c(c1)OCO2	.	.	.	.	.	/	/
C=C(C)n1c(=O)n(Cc2ccccc2C)c2ccccc21	.	.	/	.	.	/	/
O=S(=O)(NCCCCCNS(=O)(=O)c1ccc(F)cc1)c1ccc(F)cc1	.	.	.	.	.	/	/
COc1ccc(-c2coc3cc(O)ccc3c2=O)cc1O	.	.	/	.	8.0	13	11
N#Cc1cccc(NC(=O)OC2CC3CC2[C@H]2CCCCN2[C@H]3Cc2ccccc2)c1 (stereo not given in full)	/	/	/	/	.	/	/
Cn1c(N)c(C(=O)CCc2ccccc2)c(=O)n(C)c1=O	/	/	/	/	8.1	17	5.8
CC(=O)N(Cc1cc(=O)[nH]c2ccccc12)c1ccccc1	.	.	/	.	.	/	/
CN(CC(=O)Nc1ccccc1Br)C(=O)c1ccc(-c2ccc(Cl)cc2)o1	.	.	.	.	8.9	.	.
CC(Oc1cc2oc(=O)c3c(c2cc1Cl)CCCC3)C(=O)NCc1cccnc1 (stereo not given)	.	.	/	.	.	/	/
CCOC(=O)[C@]12CCCCC/C=C\1N(CCc1ccc(Cl)cc1)C(=O)[C@H]2CC(=O)N1CCCCC1	/	/	/	/	.	/	/
COc1ccccc1NC(CC(=O)c1ccccc1)C(=O)OCC(=O)c1ccc(F)cc1 (stereo not given)	.	.	.	.	10.0	8.6	15
COc1ccc(C(=O)/C=C/c2ccc(OC)cc2OC)c(O)c1	.	.	/	.	.	/	/
COc1ccc(CCNC(=S)c2ccccc2)cc1OC	.	.	/	.	.	/	/
COC(=O)N(C)C[C@H]1OCc2cn(nn2)CCCC(=O)N([C@H](C)CO)C[C@@H]1C	/	/	/	/	.	/	/
Cc1ccnc(NC(=O)c2cccc(NC(=O)c3ccc(Cl)c(Cl)c3)c2)c1	.	?	.	.	.	/	/
O=C(COC(=O)c1ccc(S(=O)(=O)N2CCCC2)cc1)Nc1cccc(F)c1	.	.	.	.	10.4	.	.
CC1CCCCN1CCCNC(=O)c1ccc2nc(N3CCCCC3)sc2c1 (stereo not given)	.	.	.	/	17.1	9.4	9.8
CC1CCc2c(sc(NC(=O)CSc3nnc(-c4ccccc4)o3)c2C#N)C1 (stereo not given)	.	.	/	.	9.9	.	.
O=C(Nc1ccc(C(F)(F)F)cc1)OC1CCC12CCCCC2 (stereo not given)	/	/	/	/	.	/	/
SMILES	SR-BI DiI-HDL act	SR-BI DiI inh	H9c2 TAG inh	Vif imaging	SMARCA2 act	SMARCA2 conf	VP16 Luc act
Cc1cc(C)c2[nH]c(C(=O)Nc3ccc4c(c3)OCO4)cc2c1	/	/	.	.	8.0	.	.
Cn1/c(=N/NC(=O)c2ccccc2F)sc2ccccc21	.	.	.	.	8.0	.	8.2
Cc1ccc(NC(=S)NC(=O)C2CC2)c(C)c1	.	.	.	.	8.8	.	.
COc1cc(OC)cc(C(=O)Nc2ccc3nc4n(c(=O)c3c2)CCCCC4)c1	.	.	/	.	.	/	/
CC(=O)c1cc(-c2ccc(S(C)(=O)=O)cc2)c(=O)n2c1CCC2	/	/	/	/	.	/	/
CN1NC(=O)c2ccccc2NC1=S	/	/	/	/	.	/	/
CC(C)=CC(=O)Nc1nnc(-c2ccccc2)s1	.	.	/	/	16.3	.	7.8
O=C(c1cnn2c(C(F)(F)F)cc(-c3ccco3)nc12)N1CCCCCC1	.	.	/	.	.	/	/
O=C(COc1ccccc1C(=O)NCc1ccccc1)Nc1ccc(I)cc1	/	/	/	/	.	/	/
CCOC(=O)N1CCN(C(=O)c2ccc3c(=O)n(Cc4ccc(Cl)cc4)c(=S)[nH]c3c2)CC1	.	.	/	.	8.2	.	.
COc1ccc(-c2cc(C(=O)NC(Cc3cc4ccccc4[nH]3)C(=O)O)c(C)o2)cc1OC (stereo not given)	.	.	.	.	11	9.9	.
CC(=O)Oc1ccc(C2=Cc3ccc(OC(C)=O)cc3OC2C)cc1 (stereo not given)	.	.	.	.	8.2	8.0	6.5
COc1ccc(-c2csc(N(C)C(=O)c3ccco3)n2)cc1	.	.	/	.	8.0	.	7.9
Cc1cc(C)c(C(=O)NCC(=O)c2ccccc2)c(C)c1	.	.	.	.	.	/	/
Oc1cccc2ccc(/C=C/c3c(F)cccc3Cl)nc12	.	.	.	.	11	.	16
c1ccc(CN2CCC(Nc3nc(-c4cccnc4)nc4ccccc34)CC2)cc1	.	.	.	.	8.5	19	.
CSc1cccc(NC(=O)CCNS(=O)(=O)c2ccc3[nH]c(=O)oc3c2)c1	/	.	/	.	.	/	/
Nc1[nH]c(C(=O)c2ccc(Cl)cc2)c(-c2ccc(Br)cc2)c1C(=O)NCCc1c[nH]c2ccccc12	/	/	/	/	.	/	/
Cc1cc(-c2cccs2)c(C#N)c(=S)[nH]1	.	.	.	.	.	/	/
Cc1ccccc1C(=O)N[C@H](C(=O)N1CCC[C@H]1C(=O)NCCc1ccccc1Cl)C(C)C	/	/	/	/	.	/	/
CN(C(=O)c1cc2c(=O)n3ccccc3nc2n1C)C1CCCCC1	.	.	.	.	8.0	.	14
Cc1ccc(CSc2nn3c(=O)c(C)nnc3s2)cc1	.	.	/	.	8.6	.	.
Cc1ccc(Nc2nnc(-c3ccccc3N)o2)cc1C	.	.	.	.	12	.	8.5
C=COC(=O)c1sc2nc(C)cc(C)c2c1N	.	.	.	.	9.3	11	.
COc1ccc(-c2cc(C(=O)OCC(=O)NC3CC3)c3ccccc3n2)cc1	.	.	.	.	.	/	/
SMILES	SR-BI DiI-HDL act	SR-BI DiI inh	H9c2 TAG inh	Vif imaging	SMARCA2 act	SMARCA2 conf	VP16 Luc act
CCCCCCCCCCOC(=O)Cn1c(COc2ccccc2C)[n+](C)c2ccccc21	.	.	/	.	/	/	/
COc1ccc(Cc2c(-c3ccccc3)nc3ccc(Cl)cn23)c(C)c1	/	/	/	/	.	/	/
CCOC(=O)C1=C(CNCCc2ccc(Cl)cc2)NC(=O)NC1c1ccc2c(c1)OCO2 (stereo not given)	.	.	.	.	.	/	/
CN(Cc1cc(=O)[nH]c2ccccc12)C(=O)c1ccccc1	.	.	/	.	9.4	.	.
O=C(CN1CCCCC1)Nc1c2c(nc3ccccc13)N(c1ccccc1)CC2	.	.	.	.	11	9.4	.
COc1ccccc1Cc1c(-c2ccccc2)nc2ccc(Cl)cn12	/	/	/	/	10.9	.	.
